eLon inh: E. coli protease La inhibition. P0A9M0. purified E. coli Lon protease, fluorescence polarization. inhibition, % at 7.94 µM. 360,000 tested, 0.42% active; in the data active = inhibition above about 13%, passing the limit was not always enough
Tb MetRS inh: blocks T. brucei methionyl-tRNA synthetase activity. 360,000 tested, 0.4% active. inhibition, % at 11.9 µM. AID 624268. purified T. brucei MetRS, ATP depletion, Kinase-Glo luminescence;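 active = inhibition above a per-plate cutoff of the control wells' mean inhibition plus 3 SD, cut at about 5.5% in these data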
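technique = Kinase-Glo luminescence, ATP depletion format | system = purified MetRS (methionyl-tRNA synthetase) enzyme from Trypanosoma brucei | timing = 15 min preincubation, 2 h reaction, all 25 °C | evaluation = percent inhibition versus plate control medians | dosing = single dose, 11.9 µM final nominal, 0.9% final DMSO | also added = substrates ATP, L-methionine and bulk Escherichia coli tRNA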
PREPL inh: inhibitors of human prolyl oligopeptidase-like enzyme PREPL; recombinant PREPL, fluorescence polarization activity-based probe; Q4J6C6; inhibition, % at 5.96 µM; 320,000 tested, 0.68% active; in the data active = inhibition above about 43%
Target sequence (Q4J6C6 whole entry, looked up): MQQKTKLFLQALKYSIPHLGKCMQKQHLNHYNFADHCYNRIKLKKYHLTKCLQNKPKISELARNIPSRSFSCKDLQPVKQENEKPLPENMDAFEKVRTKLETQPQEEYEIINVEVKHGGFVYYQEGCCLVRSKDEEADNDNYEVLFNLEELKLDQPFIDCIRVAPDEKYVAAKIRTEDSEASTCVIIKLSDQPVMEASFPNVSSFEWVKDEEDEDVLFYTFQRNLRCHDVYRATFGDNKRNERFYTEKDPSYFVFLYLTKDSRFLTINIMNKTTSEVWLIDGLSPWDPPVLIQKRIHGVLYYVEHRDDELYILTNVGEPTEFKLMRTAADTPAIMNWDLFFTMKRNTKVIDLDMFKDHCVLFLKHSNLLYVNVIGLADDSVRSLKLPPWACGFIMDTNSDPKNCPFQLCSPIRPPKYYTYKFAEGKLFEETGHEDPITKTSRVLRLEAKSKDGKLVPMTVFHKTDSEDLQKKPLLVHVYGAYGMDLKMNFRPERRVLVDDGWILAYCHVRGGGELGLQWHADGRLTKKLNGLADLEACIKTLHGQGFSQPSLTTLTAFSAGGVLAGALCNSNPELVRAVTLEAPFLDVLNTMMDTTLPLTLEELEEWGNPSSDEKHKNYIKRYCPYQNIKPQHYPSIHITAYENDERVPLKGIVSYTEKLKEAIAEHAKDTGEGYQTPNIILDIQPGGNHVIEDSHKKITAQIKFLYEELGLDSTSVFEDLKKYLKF
MT1-MMP act inh: blocks activation of human MT1-MMP. P50281. HT1080 RFP-PRO-GFP cells, GFP/RFP ratio fluorescence, overnight; percent of plate control window, DMSO zero. GFP/RFP ratio change, % at 20 µM. 360,000 tested, 0.061% active;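 active = GFP/RFP ratio change of at least 30% with cell ATP level not reduced by more than half and red fluorescence within 50% of control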
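Material: RFP-PRO-GFP reporter HT1080 cells. Dosing: single-point 20 µM compound, 1% DMSO. Controls: DMSO and RFP-L50D-GFP cell wells. Timing: cells overnight before dosing, compound overnight, 37 °C, 5% CO2. Measure: GFP/RFP fluorescence ratio.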
SKN-1 inh: blocks SKN-1 activity in C. elegans. C. elegans VP596 Pgst-4::GFP/RFP ratio, acrylamide-induced, 24 h. inhibition, % at 21.8 µM. 360,000 tested, 0.49% active. AID 624304;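 active = interference check ratio from 0.5 to 1.5 plus GFP to RFP signal ratio inhibition reaching or exceeding a fixed threshold, cut at about 30% in these data, passing the limit was not always enough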
hiPSC survival: increases survival of single human iPS cells | survival enhancement, % at 20 µM | AID 602274 | hiPSC single-cell survival, ATPlite luminescence; 100% = ROCK inhibitor wells, 0% = DMSO | 360,000 tested, 0.044% active; in the data active = survival enhancement above about 18%;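 note: cells exposed to compounds for 16 hours before the ATP read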
eLon confirm: E. coli Lon inhibition confirmation. shares compounds with eLon inh. 1,400 tested, 31% active. inhibition, % at 7.94 µM. purified E. coli Lon, fluorescence polarization. AID 602230; in the data active = inhibition above about 16%
Numbers stand for hits. This is a sample that favours compounds with a hit; in the whole collection about 1.8% have one here.

How did Cc1ccc(CNC(=O)CSc2nc3ccccc3[nH]2)cc1 do in these assays?
eLon inh: inactive; Tb MetRS inh: inactive; PREPL inh: inactive; MT1-MMP act inh: inactive; SKN-1 inh: inactive; hiPSC survival: inactive

How did CN1Cc2c(N3CCOCC3)nc3sc(C#N)c(N)c3c2CC1(C)C do in these assays?
eLon inh: inactive; Tb MetRS inh: inactive; PREPL inh: inactive; MT1-MMP act inh: inactive; SKN-1 inh: inactive; hiPSC survival: inactive

What do the screens show for `Cc1cccc(-c2cccc(NC(=O)C3CCCN(C(=O)c4csc(C)n4)C3)c2)c1` (centres undefined)?
eLon inh: 79; Tb MetRS inh: inactive; PREPL inh: inactive; MT1-MMP act inh: inactive; SKN-1 inh: inactive; hiPSC survival: inactive; eLon confirm: inactive

What do the screens show for `O=C(NNC(=O)C1CCCCC1)C(=O)NC1CCCCC1`?
eLon inh: inactive; Tb MetRS inh: inactive; PREPL inh: inactive; MT1-MMP act inh: inactive; SKN-1 inh: inactive; hiPSC survival: inactive

Results for O=c1c(-c2ccc(Cl)cc2)c[nH]n1-c1ccccc1 ?
eLon inh: 18; Tb MetRS inh: inactive; PREPL inh: inactive; MT1-MMP act inh: inactive; SKN-1 inh: inactive; hiPSC survival: inactive; eLon confirm: inactive

What do the screens show for `C[C@@H]1CC2=C(C(=O)OC(C)(C)O2)[C@H](c2ccc(Cl)cc2)O1`?
eLon inh: inactive; Tb MetRS inh: inactive; MT1-MMP act inh: inactive; SKN-1 inh: inactive; hiPSC survival: inactive

How did Cc1cc2c(c(=O)n1CCc1ccccc1)C(c1ccco1)C(C#N)=C(N)O2 (centres undefined) do in these assays?
eLon inh: inactive; Tb MetRS inh: inactive; PREPL inh: inactive; MT1-MMP act inh: inactive; SKN-1 inh: inactive; hiPSC survival: inactive

Results for Cn1c(=O)n(C)c2cc(/C=N/NC(=O)c3ccc(Cl)cc3)ccc21 ?
eLon inh: inactive; Tb MetRS inh: inactive; PREPL inh: inactive; MT1-MMP act inh: inactive; SKN-1 inh: inactive; hiPSC survival: inactive

How did CCOc1ccccc1N1CCN(Cc2ccc(Br)s2)CC1 do in these assays?
eLon inh: 28.2; Tb MetRS inh: inactive; PREPL inh: inactive; MT1-MMP act inh: inactive; SKN-1 inh: inactive; hiPSC survival: inactive; eLon confirm: inactive

Results for CCNc1cccc2c1C(=O)N(C)C2=O ?
eLon inh: 151; Tb MetRS inh: inactive; PREPL inh: inactive; MT1-MMP act inh: inactive; SKN-1 inh: inactive; hiPSC survival: inactive; eLon confirm: 165

Results for O=C(COC(=O)c1ccccc1Br)Nc1cccnc1Cl ?
eLon inh: inactive; Tb MetRS inh: inactive; PREPL inh: inactive; MT1-MMP act inh: inactive; SKN-1 inh: inactive; hiPSC survival: inactive

What do the screens show for `CC(C)(C)OC(=O)CC[C@@H](C(=O)N1CCN(C(=O)OC(C)(C)C)CC1)n1cc(C(Cc2ccc(O)cc2)NC(=O)OC(C)(C)C)nn1` (some centres undefined)?
eLon inh: inactive; Tb MetRS inh: inactive; PREPL inh: inactive; MT1-MMP act inh: inactive; SKN-1 inh: inactive; hiPSC survival: inactive

What do the screens show for `Clc1nc2sccn2c1/C=N/n1cnc2ccccc21`?
eLon inh: inactive; Tb MetRS inh: inactive; PREPL inh: inactive; MT1-MMP act inh: inactive; SKN-1 inh: inactive; hiPSC survival: inactive

Results for O=C(CN1C(=O)NC2(CCCCC2)C1=O)Oc1ccc2c(C(F)(F)F)cc(=O)oc2c1 ?
eLon inh: 54; Tb MetRS inh: inactive; PREPL inh: inactive; MT1-MMP act inh: inactive; SKN-1 inh: inactive; hiPSC survival: inactive; eLon confirm: 33

What do the screens show for `O=C(CCN1C(=O)C2C3C=CC(C3)C2C1=O)NC1CCCCC1` (centres undefined)?
eLon inh: 20; Tb MetRS inh: inactive; PREPL inh: inactive; MT1-MMP act inh: inactive; SKN-1 inh: inactive; hiPSC survival: inactive; eLon confirm: inactive

Results for N#CCC(=O)N/N=C/c1ccc(OC2CSC2)cc1 ?
eLon inh: 25; Tb MetRS inh: inactive; PREPL inh: inactive; MT1-MMP act inh: inactive; SKN-1 inh: inactive; hiPSC survival: inactive; eLon confirm: inactive

What do the screens show for `CC(=O)Nc1ccc(Nc2c3c4c(cccc4n(C)c2=O)C(=O)c2ccccc2-3)cc1`?
eLon inh: 148.2; Tb MetRS inh: inactive; PREPL inh: inactive; MT1-MMP act inh: inactive; SKN-1 inh: inactive; hiPSC survival: inactive; eLon confirm: 178.2

What do the screens show for `COc1cc(Cl)c(C)cc1N1C(=O)CN(Cc2ccccc2)C1=S`?
eLon inh: inactive; Tb MetRS inh: inactive; PREPL inh: inactive; MT1-MMP act inh: inactive; SKN-1 inh: inactive; hiPSC survival: inactive

Results for O=C(Nc1ccc(C(=O)N2CCN(c3ccc(Cl)cc3)CC2)cc1)C1=CSCCO1 ?
eLon inh: 25; Tb MetRS inh: inactive; PREPL inh: inactive; MT1-MMP act inh: inactive; SKN-1 inh: inactive; hiPSC survival: inactive; eLon confirm: inactive

Results for Cc1cc(Br)cn2c(Cc3ccsc3)c(C3CCCCC3)nc12 ?
eLon inh: 50; Tb MetRS inh: inactive; MT1-MMP act inh: inactive; SKN-1 inh: inactive; hiPSC survival: inactive; eLon confirm: 53

Results for CNC(=S)NNC(=O)c1sccc1OCc1ccc(Cl)cc1Cl ?
eLon inh: inactive; Tb MetRS inh: inactive; PREPL inh: inactive; MT1-MMP act inh: inactive; SKN-1 inh: inactive; hiPSC survival: inactive

What do the screens show for `Cc1ccc(C(=O)Nc2nc(=O)n(C(=O)C3CC3)s2)cc1`?
eLon inh: inactive; Tb MetRS inh: inactive; PREPL inh: inactive; MT1-MMP act inh: inactive; SKN-1 inh: inactive; hiPSC survival: inactive

How did O=C(NCc1ccncc1)C(=O)Nc1ccc2c(c1)OCO2 do in these assays?
eLon inh: inactive; Tb MetRS inh: inactive; PREPL inh: inactive; MT1-MMP act inh: inactive; SKN-1 inh: inactive; hiPSC survival: inactive

What do the screens show for `O=C(c1cccs1)N1CCc2ccccc21`?
eLon inh: inactive; Tb MetRS inh: inactive; PREPL inh: inactive; MT1-MMP act inh: inactive; SKN-1 inh: inactive; hiPSC survival: inactive

Results for Cn1c(NC2CCCCC2)cc(=O)n(C)c1=O ?
eLon inh: 27; Tb MetRS inh: inactive; PREPL inh: inactive; MT1-MMP act inh: inactive; SKN-1 inh: inactive; hiPSC survival: inactive; eLon confirm: inactive

How did COc1ccc(NC(=O)Nc2nccs2)cc1 do in these assays?
eLon inh: 16; Tb MetRS inh: inactive; PREPL inh: inactive; MT1-MMP act inh: inactive; SKN-1 inh: inactive; hiPSC survival: inactive; eLon confirm: inactive

Screens from PubChem BioAssay.
